In PMC7703390 (Journal of Pharmaceutical and Biomedical Analysis, 2020):

What was measured:
[1] = target: human serum albumin (HSA) (Homo sapiens, UniProt P02768); assay: Binding of nucleotides to human serum albumin by native ESI-FT-ICR MS
How it was run: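 Commercial HSA buffer-exchanged five times into 10 mM NH4Ac (pH 6.0) on a 30k membrane filter. Purified HSA (3 μM) mixed with varying nucleotide concentrations in 10 mM NH4Ac and infused at 5 μL∙min−1 in native positive-mode ESI-FT-ICR MS, m/z 1000–5000, 200 scans combined. Free HSA to complex intensity ratios taken from deconvoluted 17+ to 19+ charge states; KD by nonlinear regression.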

[2] = Degradation in liver homogenate on ice and at room temperature; format: in vitro ADME, mouse; settings: both on ice and at room temperature; Fig. 4a

Sequence of human serum albumin (HSA) (P02768 25-609): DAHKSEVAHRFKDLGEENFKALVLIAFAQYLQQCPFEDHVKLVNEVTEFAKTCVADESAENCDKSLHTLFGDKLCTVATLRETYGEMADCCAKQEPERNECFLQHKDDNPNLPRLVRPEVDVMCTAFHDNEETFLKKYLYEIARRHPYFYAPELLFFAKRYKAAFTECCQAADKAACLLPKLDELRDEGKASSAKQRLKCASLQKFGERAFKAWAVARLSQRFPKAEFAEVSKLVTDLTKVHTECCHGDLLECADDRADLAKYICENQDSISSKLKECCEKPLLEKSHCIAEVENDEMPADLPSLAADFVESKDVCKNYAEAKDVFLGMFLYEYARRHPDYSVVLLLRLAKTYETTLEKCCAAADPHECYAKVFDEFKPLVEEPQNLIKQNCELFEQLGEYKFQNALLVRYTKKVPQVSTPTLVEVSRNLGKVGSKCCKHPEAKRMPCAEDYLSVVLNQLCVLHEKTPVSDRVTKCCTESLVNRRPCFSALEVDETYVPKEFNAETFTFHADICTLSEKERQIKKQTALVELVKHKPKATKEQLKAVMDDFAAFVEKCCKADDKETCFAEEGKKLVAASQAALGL

| Kd [1] | degradation in bio-sample without stabilizer [2] | SMILES |
| --- | --- | --- |
| 0.471 ± 0.0238 µM |  | Nc1ncnc2c1ncn2[C@@H]1O[C@H](COP(=O)(O)OP(=O)(O)OP(=O)(O)O)[C@@H](O)[C@H]1O [ATP, Adenosine triphosphate] |
|  | almost completely degraded in 5 min | CCC(CC)COC(=O)[C@H](C)N[P@](=O)(OC[C@H]1O[C@@](C#N)(c2ccc3c(N)ncnn23)[C@H](O)[C@@H]1O)Oc1ccccc1 [RDV, Remdesivir] |
| 6.79 ± 0.333 µM |  | O=c1ccn([C@@H]2O[C@H](COP(=O)(O)OP(=O)(O)OP(=O)(O)O)[C@@H](O)[C@H]2O)c(=O)[nH]1 [UTP, uridine triphosphate] |
